The values below come from ChEMBL document CHEMBL2029240 (ACS Med Chem Lett, 2011).

Activity calls are given as the source filed them. The rule behind the calls is not given here.

For series [1], the target named is C-C chemokine receptor type 2 (Mus musculus, UniProt P51683). Nature of the series: Antagonist activity at mouse CCR2. The class given is functional. An outline of the steps:
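Read-out was antagonism of CCR2-mediated chemotaxis in a mouse chemotaxis assay, with activity reported as IC50.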

Series [2] in a line: Permeability across human Caco2 cells. The class given is ADME, cell-based. Particulars: Caco-2, read-out: permeability.
For series [3], the system named is Rattus norvegicus. Nature of the series: AUC in rat at 10 mg/kg, po. The class given is ADME, organism-based, Plasma. Further details: dose 10 mg/kg, route oral. Particulars: in vivo. In a few lines: (§1)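 Rats were dosed iv at 2 mg/kg and orally at 10 mg/kg. Plasma PK parameters derived: CL (L/h/kg), Vss (L/kg), t1/2 (h), Cmax (nM), Tmax (h), AUC (nM h) and oral F%.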

The nature of series [4]: Cmax in dog at 10 mg/kg, po. Type of series: ADME, organism-based, Canis lupus familiaris. The arrangement: dose 10 mg/kg, route oral. Particulars: in vivo.
The subject of series [5] is Rattus norvegicus. Nature of the series: Half life in rat at 2 mg/kg, iv. Particulars: in vivo. The class given is ADME, organism-based. Further details: dose 2 mg/kg, route intravenous. In a few lines:
as §1

The test system of series [6] is Rattus norvegicus. Nature of the series: Oral bioavailability in rat at 10 mg/kg. The class given is ADME, organism-based. Particulars: in vivo. In a few lines: as §1
In series [7] the target is C-C chemokine receptor type 5 (Homo sapiens) (UniProt P51681). Nature of the series: Inhibition of CCR5 at 1 uM. An outline of the steps: (§2)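 Single-concentration screen at 1 μM against a broad panel of more than 50 targets (ion channels, transporters, chemokine receptors, other GPCRs), scored for significant inhibition.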
For a further series, the target named is Cytochrome P450 2D6 (Homo sapiens, UniProt P10635). Nature of the series: Inhibition of CYP2D6. Type of series: ADME.
Series [8] has as its target T1, C-C chemokine receptor type 3 (Homo sapiens) (UniProt P51677).
T1 sequence (whole entry): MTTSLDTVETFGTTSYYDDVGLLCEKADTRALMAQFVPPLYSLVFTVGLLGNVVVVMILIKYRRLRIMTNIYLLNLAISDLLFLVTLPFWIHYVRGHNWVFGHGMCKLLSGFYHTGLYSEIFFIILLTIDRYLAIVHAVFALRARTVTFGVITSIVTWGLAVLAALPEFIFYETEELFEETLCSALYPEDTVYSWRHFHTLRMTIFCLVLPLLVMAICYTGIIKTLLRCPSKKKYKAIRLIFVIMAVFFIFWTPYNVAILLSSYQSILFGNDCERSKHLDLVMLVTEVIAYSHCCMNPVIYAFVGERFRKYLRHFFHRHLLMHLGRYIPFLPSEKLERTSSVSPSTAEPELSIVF
Nature of the series: Inhibition of CCR3 at 1 uM. An outline of the steps:
as §2

The subject of series [9] is Rattus norvegicus. Nature of the series: Clearance in rat at 2 mg/kg, iv. Type of series: ADME, organism-based. Further details: dose 2 mg/kg, route intravenous. Particulars: in vivo. In a few lines:
as §1

A short description of series [10]: Cmax in rat at 10 mg/kg, po. The arrangement: dose 10 mg/kg, route oral. Particulars: in vivo. Type of series: ADME, organism-based. An outline of the steps: as §1
Series [11] in a line: Drug metabolism in human S9 fraction assessed as glutathione adduct formation in the presence of NADPH. Type of series: ADME, subcellular. An outline of the steps:
(§3)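 Test agent incubated with human liver S9 fraction plus glutathione as cofactor, run both with and without NADPH. Read-out was detection of glutathione adducts.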

Series [12] can be described thus: Tmax in dog at 10 mg/kg, po. Particulars: in vivo. Further details: dose 10 mg/kg, route oral. Type of series: ADME, organism-based, Canis lupus familiaris.
Series [13] can be described thus: Drug metabolism in human S9 fraction assessed as glutathione adduct formation in the absence of NADPH. The class given is ADME, subcellular. In a few lines:
as §3

C-C chemokine receptor type 2, sequence (P51683 whole entry): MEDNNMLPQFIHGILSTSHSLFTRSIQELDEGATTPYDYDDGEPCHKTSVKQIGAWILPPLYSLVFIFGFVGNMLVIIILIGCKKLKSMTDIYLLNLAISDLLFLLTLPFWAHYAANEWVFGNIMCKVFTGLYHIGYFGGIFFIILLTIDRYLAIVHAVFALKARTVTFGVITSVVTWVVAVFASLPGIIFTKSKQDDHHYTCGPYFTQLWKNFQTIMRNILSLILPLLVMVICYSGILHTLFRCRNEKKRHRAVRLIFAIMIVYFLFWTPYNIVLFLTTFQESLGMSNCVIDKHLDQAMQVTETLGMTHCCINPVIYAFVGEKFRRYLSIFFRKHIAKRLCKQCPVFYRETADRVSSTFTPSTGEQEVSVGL
Cytochrome P450 2D6, sequence (P10635 whole entry): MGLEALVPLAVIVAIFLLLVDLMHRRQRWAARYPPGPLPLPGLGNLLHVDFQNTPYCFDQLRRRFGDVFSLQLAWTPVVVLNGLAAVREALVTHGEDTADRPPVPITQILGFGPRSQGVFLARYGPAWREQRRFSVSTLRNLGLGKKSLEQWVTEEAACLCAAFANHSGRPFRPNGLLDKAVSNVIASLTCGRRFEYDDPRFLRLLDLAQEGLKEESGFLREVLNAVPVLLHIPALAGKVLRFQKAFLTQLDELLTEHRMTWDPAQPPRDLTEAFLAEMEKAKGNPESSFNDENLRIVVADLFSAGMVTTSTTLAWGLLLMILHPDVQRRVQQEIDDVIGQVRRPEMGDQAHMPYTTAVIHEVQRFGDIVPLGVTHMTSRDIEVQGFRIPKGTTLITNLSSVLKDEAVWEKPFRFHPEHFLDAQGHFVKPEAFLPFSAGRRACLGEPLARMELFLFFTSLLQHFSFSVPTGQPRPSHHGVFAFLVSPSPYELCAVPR
C-C chemokine receptor type 5 (Homo sapiens), sequence (P51681 whole entry, looked up): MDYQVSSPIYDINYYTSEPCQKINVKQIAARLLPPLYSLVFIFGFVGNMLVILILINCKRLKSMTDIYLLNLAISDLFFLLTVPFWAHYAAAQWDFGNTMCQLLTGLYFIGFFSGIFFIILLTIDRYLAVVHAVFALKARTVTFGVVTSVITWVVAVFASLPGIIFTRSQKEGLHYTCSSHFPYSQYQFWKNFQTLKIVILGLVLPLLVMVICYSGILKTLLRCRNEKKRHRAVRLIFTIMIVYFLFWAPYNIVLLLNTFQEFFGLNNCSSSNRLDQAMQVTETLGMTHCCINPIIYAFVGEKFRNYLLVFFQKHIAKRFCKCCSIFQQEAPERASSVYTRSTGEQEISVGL

Take `O=C(NCC(=O)N1CC[C@H](N[C@H]2CC[C@@](O)(c3ccc(-c4ncccn4)cn3)CC2)C1)c1cccc(C(F)(F)F)c1` [PF-4136309]: the IC50 was 16 nM in series [1] and > 30000 nM against Cytochrome P450 2D6. In addition, the Papp in series [2] is 3.1 ×10⁻⁶ cm/s. The same compound displayed an AUC with Rattus norvegicus [3] of 2.723 µM·h. The Cmax came out at 20 µM in series [4] and 0.61 µM in series [10]. Besides, in the series with Rattus norvegicus [5], the t1/2 was found to be 2.5 h. Also, in the series with Rattus norvegicus [6], the F was found to be 78%. Further, the inhibition result in series [7] and in series [8] was “inactive” each time. The same compound displayed a CL in the series with Rattus norvegicus [9] of 23.5 mL/min/kg. Also, the Drug metabolism result in [11] and in series [13] was “Not Active” each time. Moreover, the Tmax in series [12] was determined as 0.25 h.
